Compound activity from PubChem BioAssay.
HCT116 bCat-KO – primary screen for growth suppressors in beta-catenin knockout HCT116 cells (colon tumor, human); HCT116 beta-catenin knockout viability, CellTiter-Glo, 60 h; active compounds read low; viability, % at 10 µM; 140,000 compounds, 1.5% hits;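 active means viability at or under a set limit, the compound median less 4 SD, cut at about 6% in these data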;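 further: 0% = Hyamine 1622 control at 20 µM and 100% = untreated cell control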
TNAP inh hiacc – human TNAP enzyme inhibitors, primary screen, biochemical, luminescent, high phosphate acceptor level, uHTS. AID 1135, 2008. inhibition, % at 20 µM. 200,000 compounds, 0.03% hits. Alkaline phosphatase, tissue-nonspecific isozyme (Homo sapiens), P05186. purified TNAP, CDP-star luminescence, 1 M DEA;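 active means over 50% inhibition of tissue-nonspecific alkaline phosphatase at 20 µM in the single-dose screen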;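 further: plate controls were DMSO wells for no effect and EDTA-quenched wells as full inhibition for full effect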
Target sequence (P05186 whole entry, looked up): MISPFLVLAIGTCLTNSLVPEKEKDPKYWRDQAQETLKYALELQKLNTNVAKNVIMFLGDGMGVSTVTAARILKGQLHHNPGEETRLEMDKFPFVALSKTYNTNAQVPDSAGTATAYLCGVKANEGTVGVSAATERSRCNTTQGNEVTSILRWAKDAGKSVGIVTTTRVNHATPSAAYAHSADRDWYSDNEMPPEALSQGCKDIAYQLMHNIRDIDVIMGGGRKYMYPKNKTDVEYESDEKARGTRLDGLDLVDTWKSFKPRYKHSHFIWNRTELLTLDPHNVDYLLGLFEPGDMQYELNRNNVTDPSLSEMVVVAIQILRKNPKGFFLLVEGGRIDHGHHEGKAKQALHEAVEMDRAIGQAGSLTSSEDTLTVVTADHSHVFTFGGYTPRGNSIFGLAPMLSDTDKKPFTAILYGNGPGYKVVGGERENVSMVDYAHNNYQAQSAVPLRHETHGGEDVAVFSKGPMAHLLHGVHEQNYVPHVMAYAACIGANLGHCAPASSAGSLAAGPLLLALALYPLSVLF
TNAP act hiacc – TNAP activators at high phosphate acceptor level, primary screen, biochemical, luminescence, uHTS | Alkaline phosphatase, tissue-nonspecific isozyme (Homo sapiens), P05186 | AID 1136, 2008 | purified TNAP, CDP-star luminescence, 1 M DEA, 30 min; active compounds read high; 0 = EDTA background, 1 = DMSO-only activity | activation factor at 20 µM | 200,000 tested, under 10 active;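 active means activation factor at least 2 at 20 µM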
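system = human TNAP | amount = enzyme diluted 1/800 final | reagent = 100 µM CDP-star substrate | signal = luminescent substrate turnover signal | dosing = one dose, 20 µM | benchmarks = EDTA negative control, DMSO positive control | measure = activation factor | timing = 30 min reaction, room temperature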
Lmaj promast – Leishmania major promastigote growth inhibition, primary screen; Leishmania major promastigotes, resazurin fluorescence viability; 200,000 compounds, 9% hits; AID 1063, 2008; inhibition, % at 10 µM; in the data active means inhibition above about 50%;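 further: promastigotes grown with compound for 44 hours at 28 °C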
HCT116 PTEN-null – growth suppression of PTEN-null HCT116, primary screen, cell-based, CellTiter-Glo | 140,000 compounds, 1.2% hits | viability, % at 10 µM | AID 827, 2007 | HCT116 PTEN-null viability, 60 h; active compounds read low;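 active means viability at or below a set limit, 4 SD under the median of all tested compounds, cut at about 3.7% in these data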;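 further: PTEN knockout HCT116 line with beta catenin targeted HCT116 as companion control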
TNAP inh noacc – human TNAP enzyme inhibitors, primary screen, biochemical, luminescent, no phosphate acceptor, uHTS; AID 1012, 2008; purified TNAP, CDP-star luminescence, 30 min; Alkaline phosphatase, tissue-nonspecific isozyme (Homo sapiens), P05186; inhibition, % at 20 µM; 200,000 compounds, 0.26% hits;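 active means tissue-nonspecific alkaline phosphatase inhibition above about 50% at 20 µM in the single-dose screen, limit read from the data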;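 further: 0% = DMSO negative control and 100% = EDTA positive control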
Active calls of the source: *; x = no result given. This is a sample that favours compounds with a hit; in the whole collection about 9.6% have one here.

SMILES | HCT116 bCat-KO | TNAP inh hiacc | TNAP act hiacc | Lmaj promast | HCT116 PTEN-null | TNAP inh noacc
O=C(O)COc1ccccc1/C=N/NC(=O)c1cccc(S(=O)(=O)N2CCOCC2)c1 | x | -2.4 | 1 | -0.6 | x | -15.0
CC(C)(C)c1ccc(C2(C)NC(=O)N(CC(=O)NCc3cccs3)C2=O)cc1 (stereo unspecified) | 95.1 | -5.6 | 1.1 | 68.9* | 97.8 | -9.5
Cc1ccc(Nc2nc(-c3ccc(S(=O)(=O)N4CCCC4)cc3)cs2)cc1C | 24.3 | -5.8 | 1.1 | 90.0* | 31.7 | 1.4
O=c1[nH]ncc(N/N=C\c2cccs2)c1Cl | x | -4.0 | 1 | -4.1 | x | -6.6
COc1ccc(/C=N/Nc2nc3ccccc3[nH]2)cc1OC | 67.6 | 8.7 | 0.9 | 99.2* | 68.4 | -41.7
COn1c(SCc2ccc(C)cc2C)nc2ccccc2c1=O | 50.2 | -5.1 | 1.1 | -4.1 | 46.6 | 4.6
CC(NC1CCCCC1)C(=O)NN=C(c1ccccc1)c1ccccc1 (stereo unspecified) | x | -6.6 | 1.1 | 27.2 | x | -4.3
COc1ccc(CCNC(=O)c2cn3ccc(C)cc3n2)cc1OC | x | -7.0 | 1.1 | -4.4 | x | -20.2
O=C(c1ccc(S(=O)(=O)N2CCOCC2)cc1)N1CCOCC1 | x | -0.6 | 1 | 2.5 | x | -5.0
CCN(C(=O)COC(=O)c1cccnc1Nc1cccc(C(F)(F)F)c1)C1CCS(=O)(=O)C1 (stereo unspecified) | 71.3 | -6.1 | 1.1 | 59.0* | 75.0 | -6.3
N=C1CCCN1CC(=O)c1ccc(Br)cc1 | 93.8 | -0.4 | 1 | -3.4 | 97.9 | -9.0
Cc1cc(-c2n[nH]c(=S)n2/N=C/c2cc([N+](=O)[O-])ccc2Cl)n[nH]1 | 11.4 | -3.1 | 1 | 84.4* | 9.9 | -76.5
CCC1CCCCN1C(=O)COC(=O)c1n[nH]c2ccccc12 (stereo unspecified) | 103.9 | -1.7 | 1 | -2.9 | 101.0 | 56.4*
COc1cccc(N(C(=O)c2ccco2)c2nc(-c3sc(NC(=O)c4ccco4)nc3C)cs2)c1 | 3.8* | 1.5 | 1 | 3.2 | 5.7 | -0.8
Cc1c([N+](=O)[O-])c([N+](=O)[O-])nn1CC(=O)N1CCOCC1 | x | -4.0 | 1 | -1.9 | x | -6.4
Cc1ccc(-n2cc(CNCCc3ncc(C)[nH]3)c(-c3ccc(F)cc3)n2)cc1 | x | -2.2 | 1 | 100.4* | x | -47.1
COc1cc(/C=N/NC(=O)COc2cccc(F)c2)ccc1OS(=O)(=O)c1ccc(C)cc1 | 64.2 | -7.8 | 1.1 | 99.1* | 60.6 | 0.4
Cc1cccn2c(=O)c3cc(C(=O)NC4CCCC4)c(=N)n(C4CCCC4)c3nc12 | 8.6 | -3.8 | 1 | 42.4 | 12.4 | -7.7
COc1ccc(OC)c(/C=N/c2oc(-c3ccco3)c(-c3ccco3)c2C#N)c1 | 3.5* | 2.6 | 1 | 15.0 | 5.4 | 19.2
COc1ccc(NS(=O)(=O)c2cc(NC(=O)CNC(=O)c3ccc(C)s3)ccc2Cl)cc1 | 83.8 | -4.2 | 1 | 84.1* | 86.2 | -10.1
COc1ccc(C(=O)CSc2nc3ccccc3n2CC(=O)c2ccccc2)cc1 | 99.0 | -6.2 | 1.1 | 22.4 | 94.6 | -7.5
CCc1ccccc1NC(=S)NC1CC2CCCC(C1)N2Cc1cccs1 (stereo unspecified) | 23.7 | -4.0 | 1 | 79.1* | 21.7 | -9.9
FC(F)(F)c1cccc(Cc2noc(CN3C[C@@H]4CCC[C@H]3C4)n2)c1 | x | -8.7 | 1.1 | 25.0 | x | -11.9
Cc1ccc(NC(=O)c2ccc(NCCc3ccccc3)c([N+](=O)[O-])c2)cc1F | 60.3 | 11.4 | 0.9 | 88.6* | 56.0 | -8.4
Cc1nn(CC(=O)Nc2cc(S(=O)(=O)N(C)C)ccc2Cl)c(C)c1[N+](=O)[O-] | 90.3 | -5.3 | 1.1 | 71.6* | 86.8 | -10.2
SMILES | HCT116 bCat-KO | TNAP inh hiacc | TNAP act hiacc | Lmaj promast | HCT116 PTEN-null | TNAP inh noacc
C/C(=N\NC(=O)C(=O)Nc1cccc(Cl)c1C)c1ccncc1 | 102.8 | -4.7 | 1 | 68.8* | 96.2 | -70.7
COc1cccc(/C=N/NC(=O)CSc2nnc(C)n2-c2ccccc2)c1O | 6.9 | 2.9 | 1 | 9.5 | 10.1 | -42.3
O=C(NC1CCCCC1)c1sc(N2CCOCC2)nc1-c1ccccc1 | 70.2 | -2.7 | 1 | 88.1* | 64.1 | -4.3
CCOc1ccc(N(CC(=O)NCCc2ccc(Cl)cc2)S(=O)(=O)c2c(C)[nH]c(=O)[nH]c2=O)cc1 | x | -5.2 | 1.1 | -2.1 | x | -7.6
COc1cc(C(=O)NCCC(C)C)ccc1OCc1ccc(Cl)cc1Cl | 79.8 | -14.4 | 1.1 | 97.1* | 75.1 | -17.8
CCN1CCN(CCCN(Cc2ccco2)C(=S)Nc2cc(Cl)ccc2C)CC1 | x | 2.6 | 1 | 72.3* | x | -3.3
CC(C)NC(=O)CN1CCN(C(=O)CCl)CC1 | x | -6.3 | 1.1 | -7.2 | x | -8.5
Cc1c(/C=C/C(=O)c2ccc(Cl)s2)cnn1C | 59.1 | 0.3 | 1 | 20.0 | 52.3 | -6.3
COC(=O)c1ccccc1NC(=O)CNc1cc(Cl)ccc1N1CCOCC1 | 67.2 | -7.6 | 1.1 | 79.7* | 71.4 | 0.5
Cc1cc(=S)c2cccc(C)c2[nH]1 | x | -5.2 | 1.1 | -2.7 | x | -0.3
COc1ccc(C2C(C(=O)c3ccccc3)=C(C)Nc3nc4ccccc4n32)cc1OC (stereo unspecified) | 89.9 | 1.1 | 1 | 22.5 | 84.3 | -2.6
CCOc1ccc(C(OC(=O)c2ccco2)C(=O)NCc2ccc(C)cc2)cc1 (stereo unspecified) | 95.9 | -1.5 | 1 | 3.0 | 89.8 | -6.5
COc1cc2c(cc1OC)CN(c1nc(-c3cccnc3)nc3ccccc13)CC2 | x | -0.4 | 1 | 36.5 | x | -5.4
O=C(CN1CCCN(S(=O)(=O)c2ccc(Br)cc2)CC1)Nc1ccc2c(c1)OCO2 | 74.8 | -4.3 | 1 | 86.4* | 74.3 | -8.4
COc1ccc(-c2csc(NNC3=NCCCCC3)n2)cc1 | x | -0.9 | 1 | 2.3 | x | -26.3
CC(=O)Nc1cccc(C(=O)N2CCN(Cc3ccccc3)CC2)c1 | 93.8 | -8.5 | 1.1 | 4.9 | 106.5 | -11.3
c1ccc2c(N3CCCCC3)nc(N3CCCCC3)nc2c1 | 58.3 | -6.2 | 1.1 | 68.4* | 51.3 | -7.8
Cc1cccc(OCC(=O)N2CCN(C(=O)CCC3CCCC3)CC2)c1 | 81.5 | -8.2 | 1.1 | -3.4 | 84.7 | -11.4
Nc1ccc(C(=O)OCc2nc3cc4ccccc4cc3[nH]2)cc1 | x | -4.0 | 1 | 62.6* | x | -39.7
COc1ccc2cc(CN(CCc3ccccc3)Cc3nnnn3Cc3ccco3)c(=O)[nH]c2c1 | 70.3 | -7.9 | 1.1 | 100.0* | 69.5 | -8.5
COc1cc(NC(=O)COC(=O)Cc2ccc(-c3ccccc3)cc2)cc(OC)c1 | 97.2 | -9.1 | 1.1 | 25.5 | 95.6 | -13.9
CSc1cccc(NC(=O)CN(C2CCCCC2)S(C)(=O)=O)c1 | 62.4 | -2.7 | 1 | 14.8 | 58.5 | -4.6
